Experimental data published in ChEMBL document CHEMBL1152729, “Ceramides: branched alkyl chains in the sphingolipid siblings of diacylglycerol improve biological potency” (Bioorg Med Chem, 2009).

Experiments:
SUP-T1 [1] = assay: Cytotoxicity against human SupT1 cells after 24 hrs by CellTiter-Blue assay; assay type: functional, cell-based
In short: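 SupT1 cells cultured in RPMI with 10% FBS and penicillin-streptomycin, then incubated 24 h with serially diluted compound from 50 mM DMSO stocks. CellTiter-Blue resazurin reduction was read at 560/590 nm and normalized to the no-drug control as percent viability. IC50s came from the fitted dose-response curve of each experiment and were averaged over three experiments ± SD.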

MCF7 = assay: Cytotoxicity against human MCF7 cells after 24 hrs by CellTiter-Blue assay; assay type: functional, cell-based; details: MCF7, 24 h
In short: (§1)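 MCF-7 or MDA-MB231 cells kept in DMEM with 10% FBS and penicillin-streptomycin. The cells were exposed for 24 h to serial dilutions of compound, diluted in medium at 37 °C from 50 mM DMSO stocks. Viability was read by resazurin-to-resorufin fluorescence at 560/590 nm ex/em and normalized to the no-drug control. Dose-response fits gave IC50s, averaged over three experiments ± SD.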

SUP-T1 [2] = assay: Induction of early apoptosis in human SupT1 cells after 24 hrs using annexin V-FITC staining by FACS; assay type: functional, cell-based
In short: (§2)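 SupT1 cells treated for 24 h at different compound concentrations, then harvested and washed in PBS. Phosphatidylserine exposure was detected by Annexin V-FITC staining and flow cytometry. Brightly stained cells were counted as apoptotic.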

MDA-MB-231 = assay: Cytotoxicity against human MDA-MB-231 cells after 24 hrs by CellTiter-Blue assay; assay type: functional, cell-based; details: MDA-MB-231, 24 h; in short: as §1
SUP-T1 [3] = assay: Induction of early apoptosis in human SupT1 cells at 25 uM after 24 hrs using annexin V-FITC staining by FACS; assay type: functional; in short: as §2
SK-BR-3 = assay: Cytotoxicity against human SKBR3 cells after 24 hrs by CellTiter-Blue assay; assay type: functional, cell-based; details: SK-BR-3, 24 h
In short: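 SKBR3 breast cancer cells grown in DMEM with 10% FBS and penicillin-streptomycin. The cells were treated for 24 h with serial compound dilutions made in 37 °C medium from 50 mM DMSO stocks. Resorufin fluorescence (560/590 nm ex/em) was expressed as percent of the untreated control. Curve fitting gave IC50s, with the mean of three repeats ± SD.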

NHDF = assay: Cytotoxicity against NHDF after 24 hrs by CellTiter-Blue assay; assay type: cell-based; details: Homo sapiens
In short: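 Normal human dermal fibroblasts grown in fibroblast medium and treated for 24 h with serial compound dilutions. Viability was measured by resorufin fluorescence (560/590 nm ex/em) as percent of the no-drug control. IC50 was taken from the dose-response fit as a single determination.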

SUP-T1 [4] = assay: Induction of apoptosis in human SupT1 cells after 24 hrs using DiOC6 staining by FACS; assay type: functional, cell-based
In short: (§3)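 SupT1 cells exposed to varying compound concentrations for 24 h, then collected and PBS-washed. Mitochondrial depolarization was detected by 10 μM DiOC6 staining and flow cytometry. Cells with reduced DiOC6 staining were gated as apoptotic.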

SUP-T1 [5] = assay: Induction of apoptosis in human SupT1 cells at 25 uM after 24 hrs using DiOC6 staining by FACS; assay type: functional; in short: as §3
SUP-T1 [6] = assay: Induction of early apoptosis in human SupT1 cells at 50 uM after 24 hrs using annexin V-FITC staining by FACS; assay type: functional; in short: as §2
SUP-T1 [7] = assay: Induction of apoptosis in human SupT1 cells at 50 uM after 24 hrs using DiOC6 staining by FACS; assay type: functional; in short: as §3

Compound	IC50 (SUP-T1 [1]; Homo sapiens, SUP-T1, 24 h)	IC50 (MCF7)	Activity (SUP-T1 [2])	IC50 (MDA-MB-231)	IC50 (SK-BR-3)	IC50 (NHDF)	Activity (SUP-T1 [4])	further results
CCCCCC(=O)N[C@@H](CO)[C@H](O)/C=C/CC(CC(C)C)CC(C)C	52.9 µM							
CCCCCCCCCCCCC/C=C/[C@@H](O)[C@H](CO)NC(=O)CCCCC	48 µM							
CCCCCCCCCCC(=O)N[C@@H](CO)[C@H](O)/C=C/CC(CC(C)C)CC(C)C	15.5 µM	16.3 µM	Dose-dependent effect	22.4 µM	10.2 µM	45.4 µM	Dose-dependent effect	Activity (SUP-T1 [3]): 66.16%; Activity (SUP-T1 [5]): 75.15%
CCCCCCCCCCCCC/C=C/[C@@H](O)[C@H](CO)NC(C)=O (stereo in doubt; 1)		45.4 µM	Dose-dependent effect	35.4 µM	49.2 µM	66.5 µM	Dose-dependent effect	Activity (SUP-T1 [6]): 42.33%; IC50 (SUP-T1 [1]; sup-t1): 41.4 µM; Activity (SUP-T1 [7]): 56.14%
CCCCCCCCCCCC[C@@H](O)[C@H](CO)NC(=O)CC(CC(C)C)CC(C)C	76.3 µM							
CCCCCCCCCC/C=C/[C@@H](O)[C@H](CO)NC(=O)CC(CC(C)C)CC(C)C	29.1 µM							
